42 compounds from ChEMBL document CHEMBL1125075, “Synthesis of a new class of 2,3-dihydro-2-oxo-1H-benzimidazole-1-carboxylic acid derivatives as highly potent 5-HT3 receptor antagonists” (J Med Chem, 1990) can be followed below.

The test system of one assay is Rattus norvegicus. Description: Effective dose that causes 50% reduction of serotonin effect in rats intravenously. It counts as functional. In outline: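 Rat 5-HT-induced von Bezold-Jarisch reflex. ED50 is the antagonist dose giving 50% reduction of the serotonin effect, calculated by linear regression. Means with 95% confidence limits.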
The target of assay [1] is T1, Serotonin 3 (5-HT3) receptor (Rattus norvegicus, UniProt P35563+Q9JJ16).
T1 sequence (P35563 whole entry): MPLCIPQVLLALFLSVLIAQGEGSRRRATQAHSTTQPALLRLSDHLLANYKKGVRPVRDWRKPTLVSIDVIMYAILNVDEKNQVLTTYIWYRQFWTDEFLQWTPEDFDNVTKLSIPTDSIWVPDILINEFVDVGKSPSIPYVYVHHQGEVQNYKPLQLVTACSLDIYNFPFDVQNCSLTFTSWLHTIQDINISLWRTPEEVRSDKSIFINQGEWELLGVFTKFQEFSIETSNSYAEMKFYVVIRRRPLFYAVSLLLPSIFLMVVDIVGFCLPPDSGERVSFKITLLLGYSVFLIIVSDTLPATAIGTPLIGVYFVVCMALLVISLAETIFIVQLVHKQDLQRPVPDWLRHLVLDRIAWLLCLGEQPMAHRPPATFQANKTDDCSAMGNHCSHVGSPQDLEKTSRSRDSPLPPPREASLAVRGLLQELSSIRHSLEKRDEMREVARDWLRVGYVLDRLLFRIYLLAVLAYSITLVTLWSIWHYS
T1 sequence (Q9JJ16 whole entry): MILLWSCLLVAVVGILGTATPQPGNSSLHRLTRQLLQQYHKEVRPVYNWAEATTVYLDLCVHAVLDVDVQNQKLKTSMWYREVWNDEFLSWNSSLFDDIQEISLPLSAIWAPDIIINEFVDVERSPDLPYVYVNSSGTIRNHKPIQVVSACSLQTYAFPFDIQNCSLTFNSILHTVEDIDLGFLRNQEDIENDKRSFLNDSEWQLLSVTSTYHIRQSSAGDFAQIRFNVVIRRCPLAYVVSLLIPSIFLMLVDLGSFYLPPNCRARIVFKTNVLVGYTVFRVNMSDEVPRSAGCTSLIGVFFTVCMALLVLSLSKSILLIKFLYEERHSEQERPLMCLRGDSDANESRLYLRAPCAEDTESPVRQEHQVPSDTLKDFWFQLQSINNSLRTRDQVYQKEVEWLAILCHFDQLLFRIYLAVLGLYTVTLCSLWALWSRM
The assay can be described thus: Concentration that inhibits the binding of radioligand, [3H]-ICS 205930, to 5-hydroxytryptamine 3 receptor from rat cortex. In outline:
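Rat cerebral cortex P2 fraction homogenised in 50 mM Tris·HCl pH 7.4 with 0.1% ascorbate, 4 mM CaCl2 and 10 μM pargyline, about 500 μg/mL protein. Incubated with 0.5–2.0 nM [3H]ICS 205930 (82.7 Ci/mmol) and a range of test concentrations, 30 °C for 30 min. Nonspecific binding with 10 μM reference antagonist; GF/B filtration; triplicate; Ki by computer fit.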

[2] abbreviates: Rattus norvegicus, iv, read-out: ED50.

Structures are written as SMILES. Where only a bound is given, the exact number is not on record here.

For `CCN1C2CCC1CC(OC(=O)n1c(=O)[nH]c3ccccc31)C2` (configuration not stated), in the assay on Rattus norvegicus (setting [2]), the ED50 is above 3 µmol/kg. This compound also showed a Ki in assay [1] above 1000 nM.

Take `CN1C2CCCC1CC(NC(=O)n1c(=O)n(C)c3ccccc31)C2` (configuration not stated): the ED50 in the assay on Rattus norvegicus (setting [2]) was found to be 0.0015 µmol/kg. The affinity in assay [1] corresponds to a Ki of 0.89 nM.

With `CN1C2CCCC1CC(OC(=O)n1c(=O)[nH]c3ccccc31)C2.Cl` (configuration not stated), the ED50 in the assay on Rattus norvegicus was 10.8 nM/kg. In assay [1], this compound had a Ki of 2.17 nM.

As for `O=C(OC12CCN(CC1)CC2)n1c(=O)[nH]c2ccccc21`, the ED50 in the assay on Rattus norvegicus (setting [2]) was above 3 µmol/kg. In addition, the Ki in assay [1] was above 1000 nM.

In the assay on Rattus norvegicus, `CN1C2CCCC1CC(OC(=O)n1c(=O)[nH]c3ccccc31)C2.O=C(O)CC(O)(CC(=O)O)C(=O)O` (configuration not stated) registered an ED50 above 3000 nM/kg. In assay [1], the inhibition constant (Ki) was above 1000 nM.

Take `Cc1cccc2c1[nH]c(=O)n2C(=O)OC1CC2CCC(C1)N2C` (configuration not stated): the ED50 with Rattus norvegicus (setting [2]) is 0.0301 µmol/kg. In addition, the Ki in assay [1] is 7.94 nM.

For `CN1C2CCC1CC(NC(=O)n1c(=O)n(C)c3ccccc31)C2` (configuration not stated), in the assay with Rattus norvegicus (setting [2]), the ED50 is 0.0054 µmol/kg. The affinity in assay [1], expressed as Ki, was 1.7 nM.

As to `CN1C2CCC1CC(OC(=O)n1c(=O)[nH]c3ccccc31)C2` (configuration not stated), the ED50 in the assay on Rattus norvegicus turned out to be 17.9 nM/kg. In assay [1], the Ki was 21.4 nM.

With `CN1[C@@H]2CC[C@H]1C[C@@H](OC(=O)c1cc(Cl)cc(Cl)c1)C2` [BEMESETRON], the ED50 with Rattus norvegicus (setting [2]) came out at 0.195 µmol/kg. The compound also gave a Ki in assay [1] of 24.4 nM.

In the case of `CN1CC2CCC1CC2OC(=O)n1c(=O)[nH]c2ccccc21.O=C(O)CC(O)(CC(=O)O)C(=O)O` (configuration not stated), the ED50 in the assay with Rattus norvegicus is 18.9 nM/kg.

Regarding `CN1C2CCC1CC(OC(=O)n1c(=O)n(C)c3ccccc31)C2` (configuration not stated), the ED50 in the assay with Rattus norvegicus (setting [2]) came to 0.038 µmol/kg. Also, in assay [1], the Ki was determined as 12 nM.

Compound `COc1ccc2[nH]c(=O)n(C(=O)OC3CC4CCC(C3)N4C)c2c1` (configuration not stated) gave a Ki in assay [1] above 1000 nM.

As to `O=C(NC1CC2CCC(C1)N2Cc1ccccc1)n1c(=O)[nH]c2ccccc21` (configuration not stated), in the assay on Rattus norvegicus (setting [2]), the ED50 was above 3 µmol/kg. Further, in assay [1], the inhibition constant (Ki) was above 1000 nM.

Turning to `CN1C2CCC1CC(OC(=O)n1c(=O)[nH]c3cc(C(F)(F)F)ccc31)C2` (configuration not stated), in the assay with Rattus norvegicus (setting [2]), the ED50 was above 3 µmol/kg. The same compound displayed an inhibition constant Ki in assay [1] above 1000 nM.

As for `O=C(OC1CC2CCC(C1)N2Cc1ccccc1)n1c(=O)[nH]c2ccccc21` (configuration not stated), the ED50 in the assay with Rattus norvegicus (setting [2]) is above 3 µmol/kg. This compound also came in with an inhibitory constant (Ki) in assay [1] above 1000 nM.

As for `O=C(OC1CCNCC1)n1c(=O)[nH]c2ccccc21`, the ED50 in the assay with Rattus norvegicus (setting [2]) stood at 0.487 µmol/kg. The Ki in assay [1] was determined as 72.4 nM.

Turning to `CN1CCC(NC(=O)n2c(=O)[nH]c3ccccc32)CC1`, the ED50 with Rattus norvegicus (setting [2]) was found to be 1.52 µmol/kg. In assay [1], the Ki stood at 436 nM.

Turning to `CN1CCC(OC(=O)n2c(=O)[nH]c3ccccc32)CC1`, the ED50 in the assay with Rattus norvegicus (setting [2]) is above 3 µmol/kg. The same compound came in with a Ki in assay [1] above 1000 nM.

Take `O=C(NC1CCN2CCCC1C2)n1c(=O)[nH]c2ccccc21` (configuration not stated): the ED50 in the assay on Rattus norvegicus (setting [2]) is 0.289 µmol/kg. The compound also came in with an inhibitory constant (Ki) in assay [1] of 20.2 nM.

Consider `CN1C2CCC1CC(NC(=O)n1c(=O)[nH]c3ccccc31)C2` (configuration not stated), for which, in the assay on Rattus norvegicus, the ED50 stood at 1 nM/kg. In assay [1], this compound registered a Ki of 3.75 nM.

`CN1C2CCC1CC(OC(=O)n1c(=O)[nH]c3cc(F)ccc31)C2` (configuration not stated): the ED50 with Rattus norvegicus (setting [2]) is 0.204 µmol/kg. For the same compound, the affinity in assay [1], expressed as Ki, was 26.2 nM.

In the case of `CN(C(=O)n1c(=O)[nH]c2ccccc21)C1CC2CCCC(C1)N2C` (configuration not stated), the ED50 with Rattus norvegicus (setting [2]) is above 3 µmol/kg. The compound also gave a Ki in assay [1] above 1000 nM.

For the compound `CN1C2CCC1CC(NC(=O)n1c(=O)[nH]c3ccccc31)C2.Cl` (configuration not stated), the ED50 in the assay with Rattus norvegicus is above 3000 nM/kg. Besides, the Ki in assay [1] was above 1000 nM.

Take `CN1C2CCCC1CC(NC(=O)n1c(=O)[nH]c3ccccc31)C2.Cl` (configuration not stated): in the assay with Rattus norvegicus, the ED50 was 1.1 nM/kg. Besides, affinity in assay [1] was put at a Ki of 1.53 nM.

For the compound `CN1CC2CCC1CC2OC(=O)n1c(=O)[nH]c2ccccc21.Cl` (configuration not stated), in the assay with Rattus norvegicus, the ED50 was above 3000 nM/kg. The compound also came in with an inhibition constant Ki in assay [1] above 1000 nM.

Regarding `CN1C2CCC1CC(OC(=O)n1c(=O)[nH]c3ccc(F)cc31)C2` (configuration not stated), the ED50 in the assay on Rattus norvegicus (setting [2]) turned out to be 0.062 µmol/kg. Further, the affinity in assay [1] corresponds to a Ki of 33.9 nM.

On to `Cc1cc2[nH]c(=O)n(C(=O)OC3CC4CCC(C3)N4C)c2cc1C` (configuration not stated), for which, in the assay with Rattus norvegicus (setting [2]), the ED50 is above 3 µmol/kg. The Ki in assay [1] is above 1000 nM.

On to `CN1C2CCCC1CC(NC(=O)n1c(=O)[nH]c3ccccc31)C2` (configuration not stated), for which, in the assay with Rattus norvegicus, the ED50 came to 905 nM/kg. The Ki in assay [1] worked out at 130 nM.

With `O=C(OC1CN2CCC1CC2)n1c(=O)[nH]c2ccccc21` (configuration not stated), the ED50 in the assay on Rattus norvegicus (setting [2]) is 0.8 µmol/kg. Affinity in assay [1] was put at a Ki of 16.3 nM.

Take `C[N+]1(C)C2CCC1CC(OC(=O)n1c(=O)[nH]c3ccccc31)C2` (configuration not stated): the ED50 with Rattus norvegicus (setting [2]) was 0.0093 µmol/kg. The same compound had a Ki in assay [1] of 33.6 nM.

For the compound `CN1C2CCC1C(OC(=O)n1c(=O)[nH]c3ccccc31)C2` (configuration not stated), the ED50 in the assay with Rattus norvegicus (setting [2]) was above 3 µmol/kg. The compound further returned a Ki in assay [1] above 1000 nM.

Take `CCn1c(=O)n(C(=O)NC2CC3CCC(C2)N3C)c2ccccc21` (configuration not stated): in the assay with Rattus norvegicus (setting [2]), the ED50 was 0.0051 µmol/kg. The compound also displayed a Ki in assay [1] of 2.3 nM.

Regarding `Cc1cccc2[nH]c(=O)n(C(=O)OC3CC4CCC(C3)N4C)c12` (configuration not stated), in the assay on Rattus norvegicus (setting [2]), the ED50 is above 3 µmol/kg. Further, affinity in assay [1] was put at a Ki of 306 nM.

Turning to `CC(=O)c1ccc2[nH]c(=O)n(C(=O)OC3CC4CCC(C3)N4C)c2c1` (configuration not stated), the ED50 in the assay on Rattus norvegicus (setting [2]) is above 3 µmol/kg. This compound displayed a Ki in assay [1] above 1000 nM.

As to `O=C(NC1CN2CCC1CC2)n1c(=O)[nH]c2ccccc21` (configuration not stated), in the assay on Rattus norvegicus (setting [2]), the ED50 worked out at 0.0035 µmol/kg. Moreover, the affinity in assay [1] corresponds to a Ki of 2.07 nM.

In the case of `Cc1ccc2c(c1)[nH]c(=O)n2C(=O)OC1CC2CCC(C1)N2C` (configuration not stated), in the assay with Rattus norvegicus (setting [2]), the ED50 is above 3 µmol/kg. Besides, the Ki in assay [1] was above 1000 nM.

Turning to `CN1[C@@H]2CC[C@H]1C[C@@H](OC(=O)c1c[nH]c3ccccc13)C2` [TROPISETRON], in the assay with Rattus norvegicus (setting [2]), the ED50 is 0.0021 µmol/kg. In assay [1], this compound displayed a Ki of 1.71 nM.

Regarding `CN1C2CCC1CC(OC(=O)n1c(=O)[nH]c3cc(Cl)ccc31)C2` (configuration not stated), in the assay with Rattus norvegicus (setting [2]), the ED50 was above 3 µmol/kg. The compound further showed an inhibitory constant (Ki) in assay [1] above 1000 nM.

For `CCn1c(=O)n(C(=O)OC2CC3CCC(C2)N3C)c2ccccc21` (configuration not stated), the ED50 in the assay with Rattus norvegicus (setting [2]) came out at 0.0097 µmol/kg. For the same compound, in assay [1], the inhibitory constant (Ki) came to 18 nM.

With `CC1CC(OC(=O)n2c(=O)[nH]c3ccccc32)CC(C)N1C` (configuration not stated), the ED50 with Rattus norvegicus (setting [2]) was above 3 µmol/kg. This compound had a Ki in assay [1] above 1000 nM.

On to `COc1ccc2c(c1)[nH]c(=O)n2C(=O)OC1CC2CCC(C1)N2C` (configuration not stated), for which, in the assay on Rattus norvegicus (setting [2]), the ED50 was above 3 µmol/kg. Further, the Ki in assay [1] was above 1000 nM.

Regarding `CN1C2CCC1CC(OC(=O)n1c(=O)[nH]c3ccccc31)C2.Cl` (configuration not stated), the ED50 in the assay on Rattus norvegicus turned out to be 3982 nM/kg. Further, the Ki in assay [1] is above 1000 nM.
